ChEMBL document CHEMBL1154735, “A strategy to minimize reactive metabolite formation: discovery of (S)-4-(1-cyclopropyl-2-methoxyethyl)-6-[6-(difluoromethoxy)-2,5-dimethylpyridin-3-ylamino]-5-oxo-4,5-dihydropyrazine-2-carbonitrile as a potent, orally bioavailable corticotropin-releasing factor-1 receptor antagonist” (J Med Chem, 2009)
In brackets after ≈: the same amount, converted by molar mass. One block for each compound: values may come before it. Activity calls are given as the source filed them. No cut-off for these calls is given here.

Tests used:
[1] = Metabolic stability in human liver microsomes assessed as compound remaining at 3 uM after 10 mins by HPLC/UV/MS analysis; type: ADME, Microsome; details: read-out: Stability
[2] = target: T1, Corticotropin-releasing factor receptor 1 (Rattus norvegicus, UniProt P35353); assay: Displacement of [125I]Tyr-o-CRF from CRF1 receptor in rat frontal cortex homogenate by binding titration assay; type: tissue-based
T1 sequence (P35353 whole entry): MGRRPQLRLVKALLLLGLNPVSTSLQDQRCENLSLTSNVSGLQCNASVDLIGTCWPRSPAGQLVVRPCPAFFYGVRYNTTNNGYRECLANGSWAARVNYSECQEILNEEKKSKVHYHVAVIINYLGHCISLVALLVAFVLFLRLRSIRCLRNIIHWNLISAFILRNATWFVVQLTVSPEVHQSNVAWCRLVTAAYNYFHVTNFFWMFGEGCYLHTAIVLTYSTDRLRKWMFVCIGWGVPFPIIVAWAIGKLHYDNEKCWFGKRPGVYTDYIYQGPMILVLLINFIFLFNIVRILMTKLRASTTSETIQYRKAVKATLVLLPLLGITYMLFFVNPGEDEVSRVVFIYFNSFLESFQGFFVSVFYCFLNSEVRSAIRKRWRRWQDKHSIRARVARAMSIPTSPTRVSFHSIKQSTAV

[3] = Metabolic stability in rat liver microsomes assessed as compound remaining at 3 uM after 10 mins by HPLC/UV/MS analysis; type: ADME, Microsome; details: read-out: Stability
Method in brief: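 Pooled human or rat liver microsomes (1 mg/mL protein) with 3 μM compound and 1.3 mM NADPH in 100 mM sodium phosphate pH 7.4 at 37 °C; final 0.015% DMSO, 0.985% acetonitrile; stopped at 0 and 10 min, percent remaining by LC/MS/MS.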

[4] = Octanol-water partition coefficient, log D at pH 7.4; type: physicochemical
Method in brief: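 Partitioning between octanol and water at pH 7.4.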

[5] = Aqueous solubility at pH 1; type: physicochemical
[6] = Oral bioavailability in Sprague-Dawley rat at 10 mg/kg dosed as aqueous suspension of Labrafil M 1944CS/DMAC/polysorbate 80, 85:10:5 (v/v) after 0.25 to 24 hrs by LC/MS/MS analysis; type: ADME, organism-based; details: in vivo
[7] = AUC in Sprague-Dawley rat at 10 mg/kg, po dosed as aqueous suspension of 1% polysorbate 80 in 0.5% methylcellulose after 0.25 to 24 hrs by LC/MS/MS analysis; type: ADME, organism-based; design: time upper 24 hr, time lower 0.25 hr, dose 10 mg/kg, route oral; details: in vivo
[8] = Cmax in Sprague-Dawley rat at 10 mg/kg, po dosed as aqueous suspension of Labrafil M 1944CS/DMAC/polysorbate 80, 85:10:5 (v/v) after 2 to 4 hrs by LC/MS/MS analysis; type: ADME, organism-based; design: dose 10 mg/kg, route oral; details: in vivo
[9] = Dissociation constant, pKa by spectrophotometric titration method; type: physicochemical
Method in brief: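 Spectrophotometric titration over pH 2–11 in varying acetonitrile/water mixtures, extrapolated to 0% cosolvent.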

[10] = Oral bioavailability in Sprague-Dawley rat at 10 mg/kg dosed as aqueous suspension of 1% polysorbate 80 in 0.5% methylcellulose after 0.25 to 24 hrs by LC/MS/MS analysis; type: ADME, organism-based; details: in vivo
[11] = Volume of distribution at steady state in Sprague-Dawley rat at 2 mg/kg, iv after 0.17 to 24 hrs by LC/MS/MS analysis; type: ADME, organism-based; design: dose 2 mg/kg, route intravenous; details: in vivo, read-out: Vdss
Method in brief: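 Sprague–Dawley rats (n = 3) dosed 2 mg/kg iv in PEG:ethanol 90:10 (v/v) at 1 mL/kg. Plasma stored at –20 °C and quantified by LC/MS/MS after acetonitrile precipitation with internal standard.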

[12] = Clearance in Sprague-Dawley rat at 2 mg/kg, iv after 0.17 to 24 hrs by LC/MS/MS analysis; type: ADME, organism-based; design: dose 2 mg/kg, route intravenous; details: in vivo
[13] = Cmax in Sprague-Dawley rat at 10 mg/kg, po dosed as aqueous suspension of 1% polysorbate 80 in 0.5% methylcellulose after 2 to 4 hrs by LC/MS/MS analysis; type: ADME, organism-based; design: dose 10 mg/kg, route oral; details: in vivo
[14] = Aqueous solubility at pH 6.5; type: physicochemical
[15] = Half life in Sprague-Dawley rat at 2 mg/kg, iv by LC/MS/MS analysis; type: ADME, organism-based; design: dose 2 mg/kg, route intravenous; details: in vivo
[16] = AUC in Sprague-Dawley rat at 10 mg/kg, po dosed as aqueous suspension of Labrafil M 1944CS/DMAC/polysorbate 80, 85:10:5 (v/v) after 0.25 to 24 hrs by LC/MS/MS analysis; type: ADME, organism-based; design: time 0.25-24 hr, dose 10 mg/kg, route oral; details: plasma
[17] = Fraction unbound in human serum after 3 to 7 hrs by equilibrium dialysis; type: ADME, cell-free
Method in brief: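 Human serum spiked with compound, equilibrium-dialysed against isotonic phosphate buffer for 3 or 7 h (depending on system) at 37 °C; both sides measured by LC/MS/MS, unbound fraction as buffer/serum concentration ratio.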

[18] = Metabolic stability in NADPH-fortified human liver microsomes assessed as parent compound remaining at 10 uM after 30 mins by HPLC/UV/MS analysis; type: ADME, Microsome; details: read-out: Stability
Method in brief: (§1)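 Pooled rat or human liver microsomes 1 mg/mL, 10 μM substrate, 100 mM potassium phosphate pH 7.4, 37 °C, started with NADPH-regenerating system (1.3 mM NADP+, 3.3 mM glucose-6-phosphate, 3.3 mM MgCl2, 0.5 U/mL G6PDH); GSH 5 mM in trapping runs. Sampled 0 and 30 min, acetonitrile quench; abundance as UV peak area (330–340 nm) fraction of all drug-related components by HPLC/UV/MS.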

Liver microsomes [19] = assay: Metabolic stability in NADPH-fortified human liver microsomes assessed as GSH adduct formation at 10 uM after 30 mins by HPLC/UV/MS analysis; type: ADME, Microsome; details: 0.5 h; method in brief: as §1
[20] = Metabolic stability in NADPH-fortified rat liver microsomes assessed as parent compound remaining at 10 uM after 30 mins by HPLC/UV/MS analysis; type: ADME, Microsome; details: read-out: Stability; method in brief: as §1
Liver microsomes [21] = assay: Metabolic stability in NADPH-fortified rat liver microsomes assessed as GSH adduct formation at 10 uM after 30 mins by HPLC/UV/MS analysis; type: ADME, Microsome; details: 0.5 h; method in brief: as §1
Liver microsomes [22] = assay: Metabolic stability in NADPH-fortified rat liver microsomes assessed as pyrazinone oxidation metabolite formation at 10 uM after 30 mins by HPLC/UV/MS analysis; type: ADME, Microsome; details: 0.5 h; method in brief: as §1
Liver microsomes [23] = assay: Metabolic stability in NADPH-fortified human liver microsomes assessed as pyrazinone oxidation metabolite formation at 10 uM after 30 mins by HPLC/UV/MS analysis; type: ADME, Microsome; details: 0.5 h; method in brief: as §1
Rattus norvegicus [24] = assay: Ex vivo receptor occupancy of CRF1 receptor in Sprague-Dawley rat brain parietal assessed as inhibition of [125I]sauvagine binding at 10 mg/kg, po after 90 mins by autoradiography; type: functional; details: 1.5 h
Rattus norvegicus [25] = assay: Anxiolytic activity in Sprague-Dawley rat assessed as decrease in exit latency at 10 mg/kg, po after 60 mins by defensive withdrawal test; type: functional, organism-based; design: dose 10 mg/kg
[26] = Displacement of [125I]sauvagine from CRF2 receptor in porcine choroid plexus homogenate by binding titration assay; type: tissue-based, Sus scrofa
Method in brief: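 Porcine choroid plexus homogenate; inhibition of [125I]-sauvagine binding measured in a titration format.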

remaining at 10 min, 3 µM [1]: 39%
IC50 [2]: 14 nM
remaining at 10 min, 3 µM [3]: 8%
SMILES: COC[C@@H](C)n1cc(Cl)nc(Nc2cc(C)c(OC)nc2C)c1=O

remaining at 10 min, 3 µM [1]: 87%
IC50 [2]: 1.6 nM
remaining at 10 min, 3 µM [3]: 66%
SMILES: COC[C@@H](C)n1cc(Cl)nc(Nc2cc(C)c(OC(F)F)nc2C)c1=O

IC50 [26]: 0.58 nM
SMILES: CC[C@H](C)[C@H](NC(=O)[C@@H](NC(=O)[C@H](CC(=O)O)NC(=O)[C@H](CC(C)C)NC(=O)[C@H](CC(C)C)NC(=O)[C@H](CC(C)C)NC(=O)[C@H](CCCN=C(N)N)NC(=O)[C@H](CC(N)=O)NC(=O)[C@H](CC(N)=O)NC(=O)[C@H](C)NC(=O)[C@H](C)NC(=O)[C@H](CCC(N)=O)NC(=O)[C@H](CCC(N)=O)NC(=O)[C@H](CCCCN)NC(=O)[C@H](CCC(=O)O)NC(=O)[C@H](CCCCN)NC(=O)[C@H](CCC(=O)O)NC(=O)[C@H](CCC(N)=O)NC(=O)[C@H](CCCCN)NC(=O)[C@H](CCC(=O)O)NC(=O)[C@@H](NC(=O)[C@H](CCC(=O)O)NC(=O)[C@@H](NC(=O)[C@H](CCSC)NC(=O)[C@H](CCCCN)NC(=O)[C@H](CCCN=C(N)N)NC(=O)[C@H](CC(C)C)NC(=O)[C@H](CC(C)C)NC(=O)[C@H](CCC(=O)O)NC(=O)[C@H](CC(C)C)NC(=O)[C@H](CO)NC(=O)[C@H](CC(C)C)NC(=O)[C@H](CC(=O)O)NC(=O)[C@@H](NC(=O)[C@H](CO)NC(=O)[C@@H](NC(=O)[C@@H]1CCCN1C(=O)[C@@H]1CCCN1C(=O)CNC(=O)[C@@H]1CCC(=O)N1)[C@@H](C)CC)[C@@H](C)CC)[C@@H](C)CC)[C@@H](C)CC)[C@@H](C)O)C(=O)O [SAUVAGINE]

remaining at 10 min, 3 µM [1]: 51%
IC50 [2]: 0.28 nM
remaining at 10 min, 3 µM [3]: 5%
SMILES: CC[C@H](C1CC1)n1cc(Cl)nc(Nc2cc(C)c(OC)nc2C)c1=O

remaining at 10 min, 3 µM [1]: 100%
IC50 [2]: 0.3 nM
remaining at 10 min, 3 µM [3]: 86%
SMILES: Cc1cc(Nc2nc(Cl)cn([C@H](C)C3CC3)c2=O)c(C)nc1OC(F)F

Continued, compound first:

SMILES: CC[C@H](C1CC1)n1cc(C#N)nc(Nc2cc(C)c(OC)nc2C)c1=O
logD [4]: 4.1
solubility [5]: 23 µg/mL (≈ 65.1 µM)
remaining at 10 min, 3 µM [1]: 81%
bioavailability [6]: 33%
AUC [7]: 0.24 µM·h
Cmax [8]: 590 nM
IC50 [2]: 1.7 nM
pKa [9]: < 2
remaining at 10 min, 3 µM [3]: 38%
bioavailability [10]: 3%
Vd [11]: 11 L/kg
clearance [12]: 53 mL/min/kg
Cmax [13]: 50 nM
solubility [14]: 1 µg/mL (≈ 2.83 µM)
half-life [15]: 9 h
AUC [16]: 3 µM·h
fraction unbound [17]: 0.019

SMILES: COC[C@H](C1CC1)n1cc(Cl)nc(Nc2cc(C)c(OC(F)F)nc2C)c1=O
remaining at 0.5 h, 10 µM [18]: 75%
bioavailability [6]: 86%
AUC [7]: 7 µM·h
Cmax [8]: 1300 nM
IC50 [2]: 0.24 nM
Activity (Liver microsomes [19]): 5%
remaining at 0.5 h, 10 µM [20]: 42%
remaining at 10 min, 3 µM [3]: 69%
bioavailability [10]: 66%
Activity (Liver microsomes [21]): 3%
Vd [11]: 15 L/kg
clearance [12]: 36 mL/min/kg
Cmax [13]: 770 nM
Activity (Liver microsomes [22]): 1%
Activity (Liver microsomes [23]): 1%
half-life [15]: 9.2 h
AUC [16]: 9 µM·h
fraction unbound [17]: 0.008

SMILES: COCC(COC)Nc1nc(C)nc2c(-c3ccc(Cl)cc3Cl)c(C)nn12
inhibition in vivo at 10 mg/kg (Rattus norvegicus [24]): 89%
Activity (Rattus norvegicus [25]): Active

SMILES: COc1nc(C)c(Nc2nc(C#N)cn([C@H](C)C3CC3)c2=O)cc1C
remaining at 10 min, 3 µM [1]: 99%
IC50 [2]: 10 nM
remaining at 10 min, 3 µM [3]: 72%
